Reference: ChEMBL document CHEMBL1944586, “Malaria-infected mice are completely cured by one 6 mg/kg oral dose of a new monomeric trioxane sulfide combined with mefloquine” (J Med Chem, 2012)

Legend:
Mus musculus = assay: Toxicity in Plasmodium berghei ANKA infected C57BL/6 mouse assessed as effect on longevity at 100 mg/kg, po administered 24 hrs post-infection measured after 3 days; format: organism-based; set-up: dose 100 mg/kg, route oral; settings: in vivo, 72 h
Plasmodium berghei [1] = assay: Antimalarial activity against Plasmodium berghei ANKA infected in C57BL/6 mouse assessed as host survival at 100 mg/kg, po administered 24 hrs post-infection (reference value: 6.8 days); format: functional
Plasmodium falciparum = assay: Antimalarial activity against Plasmodium falciparum NF54; format: functional, organism-based
Plasmodium berghei [2] = assay: Antimalarial activity against Plasmodium berghei ANKA infected in C57BL/6 mouse assessed as host survival at 18 mg/kg, po administered 24 hrs post-infection (reference value: 6.8 days); format: functional
Plasmodium berghei [3] = assay: Antimalarial activity against Plasmodium berghei ANKA infected in C57BL/6 mouse assessed as host survival at 15 mg/kg, po administered 24 hrs post-infection (reference value: 6.8 days); format: functional
Plasmodium berghei [4] = assay: Antimalarial activity against Plasmodium berghei ANKA infected in C57BL/6 mouse assessed as decrease in parasitemia at 15 mg/kg, po administered 24 hrs post-infection measured after 3 days by Giemsa microscopy relative to vehicle treated control; format: functional; set-up: scale not given: the % may be the effect or the level left
Summary of the method: (§1)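 Male C57BL/6J mice, 5 weeks old, about 20 g, infected i.p. on day 0 with 5 × 10⁷ P. berghei ANKA-parasitized erythrocytes. At 24 h post-infection, four mice per group received one oral dose in 7:3 Tween 80:ethanol diluted in water: trioxane 6 mg/kg plus mefloquine HCl 18 mg/kg, or trioxane 7.5 mg/kg plus mefloquine HCl 15 mg/kg. Untreated infected controls were included. Blood parasitemia was read by Giemsa microscopy.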

Plasmodium berghei [5] = assay: Antimalarial activity against Plasmodium berghei ANKA infected in C57BL/6 mouse assessed as decrease in parasitemia at 18 mg/kg, po administered 24 hrs post-infection measured after 3 days by Giemsa microscopy relative to vehicle treated control; format: functional; set-up: scale not given: the % may be the effect or the level left; summary of the method: as §1

**Q.** Which Activity (Mus musculus) does the source give for `CSc1cccc(NC(=O)CC[C@H]2O[C@@H]3O[C@@]4(C)CC[C@H]5[C@H](C)CC[C@@H]([C@H]2C)[C@@]35OO4)c1` here?
**A.** Its Activity is “Non-toxic”.

**Q.** What about the Survival (Plasmodium berghei [1]) of the same compound?
**A.** The Survival was 15 days.

**Q.** And the EC50 (Plasmodium falciparum)?
**A.** Its EC50 is 9.1 nM.

**Q.** With `CSc1cc(NC(=O)CC[C@H]2O[C@@H]3O[C@@]4(C)CC[C@H]5[C@H](C)CC[C@@H]([C@H]2C)[C@@]35OO4)cc(SC)c1` as the compound, how does the Activity (Mus musculus) read?
**A.** The Activity was “Non-toxic”.

**Q.** And the Survival (Plasmodium berghei [1])?
**A.** The Survival was 7.5 days.

**Q.** And the EC50 (Plasmodium falciparum)?
**A.** The EC50 was 6.5 nM.

**Q.** How did the EC50 (Plasmodium falciparum) turn out when `C[C@H]1[C@@H](CCC(=O)Nc2cccc([S@+](C)[O-])c2)O[C@@H]2O[C@@]3(C)CC[C@H]4[C@H](C)CC[C@@H]1[C@@]24OO3` was run?
**A.** The EC50 was 23 nM.

**Q.** With `C[C@H]1[C@@H](CCC(=O)Nc2cccc([S@@+](C)[O-])c2)O[C@@H]2O[C@@]3(C)CC[C@H]4[C@H](C)CC[C@@H]1[C@@]24OO3` as the compound, how does the EC50 (Plasmodium falciparum) read?
**A.** The EC50 was 29 nM.

**Q.** Which EC50 (Plasmodium falciparum) does the source give for `C[C@H]1[C@@H](CCC(=O)Nc2cccc(S(C)(=O)=O)c2)O[C@@H]2O[C@@]3(C)CC[C@H]4[C@H](C)CC[C@@H]1[C@@]24OO3` here?
**A.** Its EC50 is 21 nM.

**Q.** With `O[C@@H](c1cc(C(F)(F)F)nc2c(C(F)(F)F)cccc12)[C@H]1CCCCN1` (relative stereo) [(S,R)-MEFLOQUINE] as the compound, how does the Survival (Plasmodium berghei [2]) read?
**A.** The Survival was 19.8 days.

**Q.** What about the Survival (Plasmodium berghei [3]) of the same compound?
**A.** Its Survival is 15.5 days.

**Q.** And the Activity (Plasmodium berghei [4])?
**A.** Its Activity is greater than 99.9%.

**Q.** What about the Activity (Plasmodium berghei [5]) of the same compound?
**A.** The Activity was greater than 99.9%.

**Q.** Which EC50 (Plasmodium falciparum) does the source give for `C[C@@H]1CC[C@H]2[C@@H](C)C(=O)O[C@@H]3O[C@@]4(C)CC[C@@H]1[C@]32OO4` [ARTEMISININ] here?
**A.** Its EC50 is 10 nM.

**Q.** With `CCCCN(CCCC)CC(O)c1cc(Cl)cc2c1-c1ccc(Cl)cc1/C2=C/c1ccc(Cl)cc1` (stereo not given) [LUMEFANTRINE] as the compound, how does the Activity (Plasmodium berghei [5]) read?
**A.** Its Activity is greater than 99.9%.
